# Results from ChEMBL document CHEMBL1240389, “In vitro and in vivo activities of the novel anticytomegalovirus compound AIC246” (Antimicrob Agents Chemother, 2010).
# pEC50: −log10 of the molar value. The source made the active and inactive calls. No cut-off for these calls is given here.
# Key:
# Human betaherpesvirus 5 [1] = experiment: Antiviral activity against human cytomegalovirus isolate 472 infected in NHDF assessed as inhibition of virus-induced cytopathic effect after 6 to 7 days by giemsa staining; type: functional, organism-based; conditions: Human betaherpesvirus 5, isolate 472, NHDF
# Procedure, shortened: (§1)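 NHDF cells (1 × 10⁴/well) mixed with cell-free virus (MOI 0.03) or with infected-cell suspension (MOI 0.001 to 0.002). Compound was added from DMSO stocks in 2-fold serial dilutions, final 250 to 0.00005 μM, in duplicates. Plates were incubated 6 to 7 days at 37°C or until 100% CPE in virus control, then fixed and stained with Giemsa/formalin and scored microscopically. EC₅₀ is 50% CPE inhibition versus untreated infected control.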
# Human betaherpesvirus 5 [2] = experiment: Antiviral activity against ganciclovir-resistant human cytomegalovirus isolate E17251S infected in NHDF assessed as inhibition of virus-induced cytopathic effect after 6 to 7 days by giemsa staining; type: functional, organism-based; conditions: Human betaherpesvirus 5, isolate E17251S
# Procedure, shortened: (§2)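 Cell-associated virus (infected NHDF cells) used as inoculum, at MOI 0.001 to 0.002, mixed with uninfected NHDF (1 × 10⁴ to 3 × 10⁴ cells/well). Compound was added in 2-fold serial dilutions, final 250 to 0.00005 μM, in duplicates. Incubation was 6 to 7 days at 37°C, followed by Giemsa/formalin staining and visual CPE scoring. EC₅₀ is 50% CPE inhibition versus untreated infected control; at least two independent experiments.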
# Human betaherpesvirus 5 [3] = experiment: Antiviral activity against human cytomegalovirus isolate Se infected in NHDF assessed as inhibition of virus-induced cytopathic effect after 6 to 7 days by giemsa staining; type: functional, organism-based; conditions: Human betaherpesvirus 5, isolate Se; procedure, shortened: as §1
# Human betaherpesvirus 5 [4] = experiment: Antiviral activity against human cytomegalovirus infected in NHDF after 7 days by GFP-based fluorescent reduction assay; type: functional, organism-based; conditions: Human betaherpesvirus 5, NHDF, 168 h
# Procedure, shortened: (§3)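 Fibroblasts of the stated type (1.5 × 10⁴/well) infected with GFP-expressing recombinant AD169 (HCMV-GFP MOI 0.1 or RV-HG MOI 0.2 to 0.5). After adsorption the inoculum was replaced, with 3-fold serial compound dilutions at least in duplicate, and 7 days at 37°C. GFP units were read by CCD camera in PBS. EC₅₀ was derived from GFPU reduction versus untreated infected wells; at least triplicate runs.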
# Human betaherpesvirus 5 [5] = experiment: Antiviral activity against human cytomegalovirus Davis infected in NHDF assessed as inhibition of virus-induced cytopathic effect after 6 to 7 days by giemsa staining; type: functional, organism-based; conditions: Human betaherpesvirus 5, Davis; procedure, shortened: as §1
# Human betaherpesvirus 5 [6] = experiment: Antiviral activity against 0.3 MOI human cytomegalovirus AD169 infected in NHDF after 7 days by GFP-based fluorescent reduction assay; type: functional, organism-based; conditions: Human betaherpesvirus 5, AD169, NHDF, 168 h
# Procedure, shortened: (§4)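 NHDF cells (1.5 × 10⁴/well) infected with GFP-expressing HCMV AD169 at the stated MOI (range 0.003 to 1 tested). After adsorption the inoculum was replaced, and compound was added in 3-fold serial dilutions, each at least in duplicate. Cells were incubated 7 days at 37°C, then GFP units were read by CCD camera in PBS. EC₅₀ was taken as the % GFPU reduction versus no-drug control. At least triplicate experiments.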
# Human betaherpesvirus 5 [7] = experiment: Antiviral activity against human cytomegalovirus isolate Ba infected in NHDF assessed as inhibition of virus-induced cytopathic effect after 6 to 7 days by giemsa staining; type: functional, organism-based; conditions: Human betaherpesvirus 5, isolate Ba; procedure, shortened: as §1
# Human betaherpesvirus 5 [8] = experiment: Antiviral activity against human cytomegalovirus AD169 infected in NHDF assessed as inhibition of virus replication at 50 nM after 96 hrs by fluorescence assay; type: functional, organism-based
# Human betaherpesvirus 5 [9] = experiment: Antiviral activity against human cytomegalovirus AD169 infected in NHDF after 7 days by GFP-based fluorescent reduction assay; type: functional, organism-based; conditions: Human betaherpesvirus 5, AD169, NHDF, 168 h
# Procedure, shortened: (§5)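 Incubated 7 days at 37°C, medium swapped for PBS, GFP units read by CCD-camera fluorescence imager. EC50/EC90 from % GFPU reduction versus untreated infected wells by nonlinear regression; at least triplicate experiments.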
# Human betaherpesvirus 5 [10] = experiment: Antiviral activity against human cytomegalovirus AD169 infected in NHDF assessed as inhibition of virus replication at 50 nM measured after 24 to 72 hrs of compound wash by fluorescence assay; type: functional, organism-based
# Human betaherpesvirus 5 [11] = experiment: Antiviral activity against human cytomegalovirus AD169 infected in NHDF at 10 times EC50 treated postinfection and measured after 7 days by GFP-based fluorescent reduction assay
# Human betaherpesvirus 5 [12] = experiment: Antiviral activity against human cytomegalovirus RV-HG infected in NHDF after 7 days by GFP-based fluorescent reduction assay; type: functional, organism-based; conditions: Human betaherpesvirus 5, RV-HG, 168 h; procedure, shortened: as §5
# Human betaherpesvirus 5 [13] = experiment: Antiviral activity against ganciclovir-resistant human cytomegalovirus isolate 1947R infected in NHDF assessed as inhibition of virus-induced cytopathic effect after 6 to 7 days by giemsa staining; type: functional, organism-based; conditions: Human betaherpesvirus 5, isolate 1947R; procedure, shortened: as §2
# Human betaherpesvirus 5 [14] = experiment: Antiviral activity against human cytomegalovirus infected in human fibroblast assessed as decrease in infectious foci size at 50 nM after 5 days by DAPI staining; type: functional, organism-based
# Procedure, shortened: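 Late-stage infected fibroblasts (strictly cell-associated clinical isolate) cocultured with excess uninfected fibroblasts for 5 days with or without 50 nM drug. Methanol-fixed; IE antigen detected by indirect immunofluorescence (mAb E13, Cy3 secondary), nuclei DAPI-counterstained. Quadruplicate; mean infected cells per focus counted.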
# Human betaherpesvirus 5 [15] = experiment: Antiviral activity against human cytomegalovirus infected in NHLF after 7 days by GFP-based fluorescent reduction assay; type: functional, organism-based; conditions: Human betaherpesvirus 5, 168 h; procedure, shortened: as §3
# Human betaherpesvirus 5 [16] = experiment: Antiviral activity against human cytomegalovirus infected in human HS27 cells after 7 days by GFP-based fluorescent reduction assay; type: functional, organism-based; conditions: Human betaherpesvirus 5, HS27, 168 h
# Procedure, shortened: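 GFP reduction assay run in HS27 foreskin fibroblasts instead of NHDF, infected with AD169-GFP; compounds in 3-fold serial dilutions, 7 days at 37°C, GFP units read by camera-based fluorescence detector after PBS exchange. EC50 from % GFPU reduction versus drug-free infected control; at least triplicate experiments.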
# Human betaherpesvirus 5 [17] = experiment: Antiviral activity against human cytomegalovirus Davis xenograft mouse model assessed as reduction of viral load at 10 to 100 mg/kg, po QD for 9 days measured post last dose; type: functional, organism-based
# Procedure, shortened: (§6)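 NOD SCID mice (18 to 25 g) implanted subcutaneously (dorsoscapular) with Gelfoam sponges seeded with 1 × 10⁶ NHDF cells infected with strain Davis (MOI 0.03), bFGF-treated. From 4 h post-transplant, dosed orally by gavage once daily for 9 days in 2% DMSO/0.5% methylcellulose-PBS, 10 ml/kg. Implants then collagenase-digested; recovered cells titrated by plaque assay on NHDF (PFU/ml).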
# Human betaherpesvirus 5 [18] = experiment: Antiviral activity against 0.003 MOI human cytomegalovirus AD169 infected in NHDF after 7 days by GFP-based fluorescent reduction assay; type: functional, organism-based; conditions: Human betaherpesvirus 5, AD169, NHDF, 168 h; procedure, shortened: as §4
# Human betaherpesvirus 5 [19] = experiment: Antiviral activity against human cytomegalovirus AD169 infected in NHDF assessed as inhibition of virus-induced cytopathic effect after 6 to 7 days by giemsa staining; type: functional, organism-based; conditions: Human betaherpesvirus 5, AD169, NHDF; procedure, shortened: as §1
# Human betaherpesvirus 5 [20] = experiment: Antiviral activity against human cytomegalovirus Davis xenograft mouse model assessed as reduction of viral load administered via oral gavage QD for 9 days measured post last dose; type: functional; conditions: Human betaherpesvirus 5, Davis, 216 h; procedure, shortened: as §6
# Human betaherpesvirus 5 [21] = experiment: Antiviral activity against 0.1 MOI human cytomegalovirus AD169 infected in NHDF after 7 days by GFP-based fluorescent reduction assay; type: functional, organism-based; conditions: Human betaherpesvirus 5, AD169, NHDF, 168 h; procedure, shortened: as §4
# Human betaherpesvirus 5 [22] = experiment: Antiviral activity against human cytomegalovirus infected in human MRC5 cells after 7 days by GFP-based fluorescent reduction assay; type: functional, organism-based; conditions: Human betaherpesvirus 5, MRC5, 168 h
# Procedure, shortened: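 MRC5 fibroblasts (1.5 × 10⁴/well) infected with GFP-expressing HCMV AD169; inoculum removed after adsorption, compound in serial 3-fold dilutions, at least duplicate. 7 days at 37°C, then PBS and GFP units read by CCD camera. EC₅₀ = 50% GFPU reduction versus no-drug virus control by nonlinear regression; mean ± SD of independent experiments.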
# Human betaherpesvirus 5 [23] = experiment: Antiviral activity against human cytomegalovirus AD169 infected in NHDF at 50 nM treated after 57 hrs postinfection measured after 7 days by GFP-based fluorescent reduction assay; type: functional, organism-based
# [24] = tested on: Human herpesvirus 5 strain AD169; experiment: Antiviral activity against ganciclovir-resistant human cytomegalovirus AD169 UL97 M460I infected in NHDF assessed as inhibition of virus-induced cytopathic effect after 6 to 7 days by giemsa staining; type: functional, organism-based; conditions: Human betaherpesvirus 5, UL97 M460I; procedure, shortened: as §1
# Human betaherpesvirus 5 [25] = experiment: Antiviral activity against human cytomegalovirus infected in HEL299 cells after 7 days by GFP-based fluorescent reduction assay; type: functional, organism-based; conditions: Human betaherpesvirus 5, HEL 299, 168 h; procedure, shortened: as §3
# Human betaherpesvirus 5 [26] = experiment: Antiviral activity against 0.03 MOI human cytomegalovirus AD169 infected in NHDF after 7 days by GFP-based fluorescent reduction assay; type: functional, organism-based; conditions: Human betaherpesvirus 5, AD169, NHDF, 168 h; procedure, shortened: as §4
# Human betaherpesvirus 5 [27] = experiment: Antiviral activity against 0.01 MOI human cytomegalovirus AD169 infected in NHDF after 7 days by GFP-based fluorescent reduction assay; conditions: Human betaherpesvirus 5, AD169, NHDF, 168 h
# Human betaherpesvirus 5 [28] = experiment: Antiviral activity against human cytomegalovirus isolate La infected in NHDF assessed as inhibition of virus-induced cytopathic effect after 6 to 7 days by giemsa staining; type: functional, organism-based; conditions: Human betaherpesvirus 5, isolate La; procedure, shortened: as §1
# Human betaherpesvirus 5 [29] = experiment: Antiviral activity against human cytomegalovirus isolate E16415S infected in NHDF assessed as inhibition of virus-induced cytopathic effect after 6 to 7 days by giemsa staining; type: functional, organism-based; conditions: Human betaherpesvirus 5, isolate E16415S; procedure, shortened: as §2
# Human betaherpesvirus 5 [30] = experiment: Antiviral activity against 1 MOI human cytomegalovirus AD169 infected in NHDF after 7 days by GFP-based fluorescent reduction assay; type: functional, organism-based; conditions: Human betaherpesvirus 5, AD169, NHDF, 168 h
# Procedure, shortened: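 NHDF cells (1.5 × 10⁴/well) infected with GFP-expressing HCMV AD169 at increasing MOI (0.003 to 1); after adsorption inoculum replaced, compound added in serial 3-fold dilutions, at least duplicate. 7 days at 37°C, medium swapped for PBS, GFP units read by CCD camera. EC₅₀ = 50% GFPU reduction versus no-drug virus control by nonlinear regression; at least triplicate experiments.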
compound,measurement,setting,value
COc1cccc(N2CCN(C3=Nc4c(F)cccc4[C@H](CC(=O)O)N3c3cc(C(F)(F)F)ccc3OC)CC2)c1 [LETERMOVIR],pEC50,Human betaherpesvirus 5 [1],8.74
same,pEC50,Human betaherpesvirus 5 [2],8.21
same,pEC50,Human betaherpesvirus 5 [3],8.51
same,pEC50,Human betaherpesvirus 5 [4],8.46
same,pEC50,Human betaherpesvirus 5 [5],8.40
same,pEC50,Human betaherpesvirus 5 [6],8.44
same,pEC50,Human betaherpesvirus 5 [7],8.24
same,Activity,Human betaherpesvirus 5 [8],Active
same,pEC50,Human betaherpesvirus 5 [9],8.42
same,EC90,Human betaherpesvirus 5 [9],5.1 nM
same,Activity,Human betaherpesvirus 5 [10],Active
same,Activity,Human betaherpesvirus 5 [11],Active
same,pEC50,Human betaherpesvirus 5 [12],8.31
same,EC90,Human betaherpesvirus 5 [12],7.1 nM
same,pEC50,Human betaherpesvirus 5 [13],8.64
same,Activity,Human betaherpesvirus 5 [14],Active
same,pEC50,Human betaherpesvirus 5 [15],8.30
same,pEC50,Human betaherpesvirus 5 [16],8.25
same,inhibition,Human betaherpesvirus 5 [17],Active
same,pEC50,Human betaherpesvirus 5 [18],8.89
same,pEC50,Human betaherpesvirus 5 [19],8.30
same,ED50,Human betaherpesvirus 5 [20],3 mg/kg/day
same,ED90,Human betaherpesvirus 5 [20],8 mg/kg/day
same,pEC50,Human betaherpesvirus 5 [21],8.47
same,pEC50,Human betaherpesvirus 5 [22],8.35
same,Activity,Human betaherpesvirus 5 [23],inactive
same,pEC50,[24],8.41
same,pEC50,Human betaherpesvirus 5 [25],8.46
same,pEC50,Human betaherpesvirus 5 [26],8.54
same,pEC50,Human betaherpesvirus 5 [27],8.82
same,pEC50,Human betaherpesvirus 5 [28],8.47
same,pEC50,Human betaherpesvirus 5 [29],8.59
same,pEC50,Human betaherpesvirus 5 [30],8.38
CC(C)[C@H](N)C(=O)OCC(CO)OCn1cnc2c(=O)[nH]c(N)nc21 (stereo partly specified) [VALGANCICLOVIR],inhibition,Human betaherpesvirus 5 [17],Active
same,ED50,Human betaherpesvirus 5 [20],16 mg/kg/day
same,ED90,Human betaherpesvirus 5 [20],> 100 mg/kg/day
